Test results: ChEMBL document CHEMBL1126773, “Synthesis, physicochemical properties, and biological evaluation of N-substituted 2-alkyl-3-hydroxy-4(1H)-pyridinones: orally active iron chelators with clinical potential” (J Med Chem, 1993)

How the values were obtained:
[1] = Logarithm of cumulative stability constant was determined
[2] = Acid dissociation constant (pKa1) was determined; assay type: physicochemical; settings: for pKa: read-out: pKa1
How it was run: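 Simultaneous spectrophotometric/potentiometric titration of the ligand. Temperature held at 22.5 ± 0.1 °C, ionic strength 0.1 with KNO3. pKa values were obtained by global optimization across titrations at several ligand concentrations.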

[3] = Acid dissociation constant (pKa2) was determined
[4] = Partition coefficient (logD7.4); assay type: physicochemical; settings: octanol/water, pH 7.4
How it was run: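 Automated filter-probe partitioning between MOPS buffer (50 mM, pH 7.4) and octan-1-ol, each phase pre-equilibrated with the other and purged with nitrogen. UV absorbance was read until stable, then octanol was added in at least 10 aliquots. An estimate came from each addition, giving a mean and standard deviation.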

Equus caballus = species: Equus caballus; assay: Percentage of removal of iron from iron-protein-ferritin; assay type: functional; design: concentration or dose not given beside the values
How it was run: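 Horse spleen ferritin (iron cores equivalent to 450 μM) was incubated with chelator (5 mM) in HEPES (0.1 M, pH 7.2) at 37 °C for up to 36 h. Samples were ultrafiltered to separate the Fe(III) complex, and the filtrate absorbance was read (450 nm; concentrations from ε max).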

[5] = target: Serotransferrin (Homo sapiens) (UniProt P02787); assay: Percentage of removal of iron from iron-protein-transferrin; assay type: functional; design: concentration or dose not given beside the values
How it was run: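 Human transferrin, Fe(III)-loaded (50 μM), was mixed with chelator (100 μM) in MOPS (0.05 M, pH 7.4, 25 °C) with 25 mM NaHCO3. Absorbance at 400–500 nm was scanned every 2 min for 10 min, then every 5 min up to 3 h.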

Rattus norvegicus = species: Rattus norvegicus; assay: Percentage of mobilization of iron in 2 hours from rat hepatocytes; assay type: functional, Hepatocyte
[6] = Percentage of release of lactic dehydrogenase from rat hepatocytes; assay type: functional, Hepatocyte
How it was run: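 Primary rat hepatocytes were plated at 1 × 10⁶/dish, pulsed 17 h with human diferric ⁵⁹Fe-transferrin (100 µg/mL), washed, then exposed to chelators in triplicate. LDH was measured in the supernatant at 6 h.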

Chain of Serotransferrin (Homo sapiens) (P02787 whole entry): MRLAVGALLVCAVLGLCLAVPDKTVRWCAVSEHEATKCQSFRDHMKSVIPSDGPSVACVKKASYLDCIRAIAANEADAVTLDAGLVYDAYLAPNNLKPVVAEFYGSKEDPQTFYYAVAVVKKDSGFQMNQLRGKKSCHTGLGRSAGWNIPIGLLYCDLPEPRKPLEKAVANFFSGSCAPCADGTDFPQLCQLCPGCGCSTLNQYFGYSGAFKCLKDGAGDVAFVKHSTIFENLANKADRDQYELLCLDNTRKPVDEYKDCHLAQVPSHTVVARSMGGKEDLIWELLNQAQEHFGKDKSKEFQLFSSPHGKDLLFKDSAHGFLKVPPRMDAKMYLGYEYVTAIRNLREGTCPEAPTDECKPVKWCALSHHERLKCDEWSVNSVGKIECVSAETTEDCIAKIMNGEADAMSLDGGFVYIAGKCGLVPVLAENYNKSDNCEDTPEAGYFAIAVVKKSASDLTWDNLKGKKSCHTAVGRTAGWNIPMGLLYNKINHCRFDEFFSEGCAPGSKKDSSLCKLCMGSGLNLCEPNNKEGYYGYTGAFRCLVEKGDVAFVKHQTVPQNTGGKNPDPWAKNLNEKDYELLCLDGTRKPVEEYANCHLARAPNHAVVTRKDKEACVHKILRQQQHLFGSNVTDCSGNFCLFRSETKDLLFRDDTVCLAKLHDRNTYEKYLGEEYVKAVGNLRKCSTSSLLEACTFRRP

Structure (SMILES): Oc1ccccc1O [CATECHOL]
- Log beta3 [1]: 44.9
- pKa [2]: 9.2
- pKa [3]: 13.3

Structure (SMILES): CCCn1ccc(=O)c(O)c1CC
- logD [4]: 0.702

Structure (SMILES): COCCn1ccc(=O)c(O)c1C
- Activity (Equus caballus): 28%
- Activity [5]: 55%
- logD [4]: -0.409

Structure (SMILES): CCc1c(O)c(=O)ccn1CC
- logD [4]: 0.25

Structure (SMILES): Oc1ccncc1O
- pKa1 [2]: 3.6
- pKa [2]: 3.34
- pKa2 [3]: 9.6
- pKa ([3]; pKa2): 9.01

Structure (SMILES): Cc1c(O)c(=O)ccn1CCN
- Activity (Equus caballus): 23%
- Activity [5]: 56%
- logD [4]: -1.55

Structure (SMILES): CCCCn1ccc(=O)c(O)c1C
- Activity [5]: 52%
- pKa [2]: 3.62
- logD [4]: 0.703
- pKa ([3]; pKa2): 9.87

Structure (SMILES): CCn1cccc(O)c1=O
- Activity (Rattus norvegicus): 115%
- Log beta3 [1]: 32
- Activity [6]: 102%

Structure (SMILES): CCCCCCn1ccc(=O)c(O)c1CC
- logD [4]: 2.28

Structure (SMILES): CCn1ccc(=O)c(O)c1C
- Log beta3 [1]: 37.7
- pKa [2]: 3.65
- logD [4]: -0.31
- pKa ([3]; pKa2): 9.88

Structure (SMILES): CCc1c(O)c(=O)ccn1C
- logD [4]: -0.205

Structure (SMILES): CCN(C)C(=O)CCn1ccc(=O)c(O)c1C
- logD [4]: -0.686

Structure (SMILES): CCCn1ccc(=O)c(O)c1C
- Activity (Equus caballus): 28%
- Activity (Rattus norvegicus): 252%
- Log beta3 [1]: 37.7
- Activity [5]: 52%
- Activity [6]: 105%
- pKa [2]: 3.62
- pKa ([3]; pKa2): 9.92

Structure (SMILES): Cc1c(O)c(=O)ccn1C [DEFERIPRONE]
- Activity (Equus caballus): 34%
- Log beta3 [1]: 37.2
- Activity [5]: 54%
- logD [4]: -0.77

Structure (SMILES): Cc1c(O)c(=O)ccn1CCCC(=O)O
- Activity (Equus caballus): 12%
- Activity [5]: 53%

Structure (SMILES): Cc1c(O)c(=O)ccn1CCC(=O)N(C)C
- logD [4]: -1.16

Structure (SMILES): CCc1c(O)c(=O)ccn1C(C)C
- logD [4]: 0.732

Structure (SMILES): CCCCCn1ccc(=O)c(O)c1C
- logD [4]: 1.24

Structure (SMILES): CC(=O)NO [ACETOHYDROXAMIC ACID]
- Log beta3 [1]: 28.3
- pKa ([3]; pKa2): 9.4

Structure (SMILES): CCCNC(=O)CCn1ccc(=O)c(O)c1C
- logD [4]: -0.396

Structure (SMILES): Cc1c(O)c(=O)ccn1C(C)C
- Activity (Equus caballus): 26%
- Activity [5]: 51%
- logD [4]: 0.0492

Structure (SMILES): CCCCCCCCn1ccc(=O)c(O)c1C
- logD [4]: 2.88

Structure (SMILES): Cc1c(O)c(=O)ccn1CCCN
- logD [4]: -2.1

Structure (SMILES): CCCCn1ccc(=O)c(O)c1CC
- logD [4]: 1.22

Structure (SMILES): Cc1c(O)c(=O)ccn1CCC(=O)NC(C)C
- logD [4]: -0.471

Structure (SMILES): CCNC(=O)CCn1ccc(=O)c(O)c1C
- logD [4]: -0.818

Structure (SMILES): Cc1c(O)c(=O)ccn1CCCCO
- logD [4]: -0.742

Structure (SMILES): Cc1c(O)c(=O)ccn1CCCO
- logD [4]: -0.879

Structure (SMILES): Cc1nccc(O)c1O
- Log beta3 [1]: 37.2
- pKa [2]: 3.7
- logD [4]: -0.495
- pKa ([3]; pKa2): 9.76

Structure (SMILES): CCc1nccc(O)c1O
- logD [4]: 0.0453

Structure (SMILES): CCc1c(O)c(=O)ccn1CCO
- logD [4]: -0.658

Structure (SMILES): CCN(CC)C(=O)CCn1ccc(=O)c(O)c1C
- logD [4]: -0.361

Structure (SMILES): CCOCCCn1ccc(=O)c(O)c1C
- Activity [5]: 49%
- logD [4]: 0.121

Structure (SMILES): CC(=O)N(O)CCCCCNC(=O)CCC(=O)N(O)CCCCCNC(=O)CCC(=O)N(O)CCCCCN
- Activity (Equus caballus): 11%
- Activity [5]: 5%

Structure (SMILES): CCCCCCn1ccc(=O)c(O)c1C
- logD [4]: 1.9

Structure (SMILES): Cc1c(O)c(=O)ccn1CCO
- Activity (Equus caballus): 29%
- Activity [5]: 47%
- logD [4]: -1.1

Structure (SMILES): CCOCCCn1ccc(=O)c(O)c1CC
- logD [4]: 0.716

Structure (SMILES): COCC(C)n1ccc(=O)c(O)c1C (stereo not drawn)
- logD [4]: -0.26

Structure (SMILES): Oc1cccc2cccnc12 [OXYQUINOLINE]
- Activity (Rattus norvegicus): 110%
- Log beta3 [1]: 37
- Activity [6]: 260%

Structure (SMILES): CCc1c(O)c(=O)ccn1CCOC
- logD [4]: 0.0414

Structure (SMILES): O/N=C/c1ccccn1
- Activity (Rattus norvegicus): 108%
- Log beta3 [1]: 30
- Activity [6]: 108%

Structure (SMILES): CNC(=O)CCn1ccc(=O)c(O)c1C
- logD [4]: -1.1
